Values joined by “and” are separate entries in the source; they are usually repeats but may differ in a detail not shown here. Identical values can stand only once.
Test system: HEK-293T
Experiment: Multiplex assay against HEK293T
Assay type: toxicity, cell-based
Conditions: human
Method in brief: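 With compound added, live cells were imaged on a CQ1 microscope at 37°C and 5% CO2; staining with Hoechst33342, BioTracker Green Microtubule Cytoskeleton Dye, MitoTracker Red and Annexin V Alexa Fluor 680 had been done at seeding. The CellPathfinder machine-learning gating scheme split cells into Hoechst high-intensity objects or normal cells, normal cells into healthy, pyknosed or fragmented nuclei, and pyknosed cells into mitotic or apoptotic. The tubulin, mitochondrial-mass and membrane-permeability phenotypes are per cents of healthy-nucleus cells.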

[1] = 12 h, 1 µM, compound concentration 1 uM
[2] = 12 h, 10 µM, compound concentration 10 uM
[3] = 24 h, 1 µM, compound concentration 1 uM
[4] = 24 h, 10 µM, compound concentration 10 uM
[5] = 48 h, 1 µM, compound concentration 1 uM
[6] = 48 h, 10 µM, compound concentration 10 uM

## CSc1nc(NC2CCCC2)c([N+](=O)[O-])c(NC2CCCC2)n1 [GS-39783]
[1]
  Population Apoptotic (%): 45% and 40%
  Population Fragmented Nuclei (%): 11% and 3%
  Population Healthy Nuclei (%): 74% and 85%
  Population Hoechst High Intensity Objects (%): 8% and 4%
  Population Membrane Permeable-Phenotype (%): 0%
  Population Mitochondria Different-Phenotype (%): 41% and 68%
  Population Mitotic Cells (%): 54% and 59%
  Population Normal (%): 91% and 95%
  Population Pyknosed Nuclei (%): 14% and 11%
  Population Tubulin-Different-Phenotype (%): 30% and 27%
  Total Cell Count: 346 and 301
[2]
  Population Apoptotic (%): 29% and 40%
  Population Fragmented Nuclei (%): 6% and 5%
  Population Healthy Nuclei (%): 81% and 84%
  Population Hoechst High Intensity Objects (%): 6% and 5%
  Population Membrane Permeable-Phenotype (%): 0%
  Population Mitochondria Different-Phenotype (%): 50% and 68%
  Population Mitotic Cells (%): 70% and 60%
  Population Normal (%): 93% and 94%
  Population Pyknosed Nuclei (%): 12% and 10%
  Population Tubulin-Different-Phenotype (%): 40% and 29%
  Total Cell Count: 449 and 406
[3]
  Population Apoptotic (%): 30% and 38%
  Population Fragmented Nuclei (%): 12% and 7%
  Population Healthy Nuclei (%): 76% and 84%
  Population Hoechst High Intensity Objects (%): 7% and 8%
  Population Membrane Permeable-Phenotype (%): 0%
  Population Mitochondria Different-Phenotype (%): 25% and 51%
  Population Mitotic Cells (%): 69% and 61%
  Population Normal (%): 92% and 91%
  Population Pyknosed Nuclei (%): 11% and 7%
  Population Tubulin-Different-Phenotype (%): 19%
  Total Cell Count: 492 and 360
[4]
  Population Apoptotic (%): 27% and 37%
  Population Fragmented Nuclei (%): 11% and 8%
  Population Healthy Nuclei (%): 78% and 83%
  Population Hoechst High Intensity Objects (%): 5% and 6%
  Population Membrane Permeable-Phenotype (%): 1% and 0%
  Population Mitochondria Different-Phenotype (%): 30% and 52%
  Population Mitotic Cells (%): 72% and 62%
  Population Normal (%): 94% and 93%
  Population Pyknosed Nuclei (%): 10% and 7%
  Population Tubulin-Different-Phenotype (%): 30% and 28%
  Total Cell Count: 553 and 474
[5]
  Population Apoptotic (%): 35% and 30%
  Population Fragmented Nuclei (%): 15% and 13%
  Population Healthy Nuclei (%): 74% and 77%
  Population Hoechst High Intensity Objects (%): 3% and 6%
  Population Membrane Permeable-Phenotype (%): 1% and 0%
  Population Mitochondria Different-Phenotype (%): 22% and 32%
  Population Mitotic Cells (%): 64% and 69%
  Population Normal (%): 96% and 93%
  Population Pyknosed Nuclei (%): 9% and 8%
  Population Tubulin-Different-Phenotype (%): 22% and 24%
  Total Cell Count: 775 and 505
[6]
  Population Apoptotic (%): 17% and 30%
  Population Fragmented Nuclei (%): 14% and 13%
  Population Healthy Nuclei (%): 78% and 77%
  Population Hoechst High Intensity Objects (%): 3% and 5%
  Population Membrane Permeable-Phenotype (%): 1% and 0%
  Population Mitochondria Different-Phenotype (%): 27% and 35%
  Population Mitotic Cells (%): 82% and 69%
  Population Normal (%): 96% and 94%
  Population Pyknosed Nuclei (%): 7% and 8%
  Population Tubulin-Different-Phenotype (%): 21%
  Total Cell Count: 856 and 647

## CN[C@@H](C)C(=O)N[C@H](C(=O)N1CCC[C@H]1C(=O)Nc1snnc1-c1ccccc1)C1CCCCC1 [GDC-0152]
[1]
  Population Apoptotic (%): 31% and 60%
  Population Fragmented Nuclei (%): 5%
  Population Healthy Nuclei (%): 78% and 79%
  Population Hoechst High Intensity Objects (%): 5% and 7%
  Population Membrane Permeable-Phenotype (%): 0%
  Population Mitochondria Different-Phenotype (%): 41% and 62%
  Population Mitotic Cells (%): 68% and 39%
  Population Normal (%): 94% and 92%
  Population Pyknosed Nuclei (%): 15% and 14%
  Population Tubulin-Different-Phenotype (%): 35% and 26%
  Total Cell Count: 444 and 314
[2]
  Population Apoptotic (%): 50% and 72%
  Population Fragmented Nuclei (%): 6% and 7%
  Population Healthy Nuclei (%): 73%
  Population Hoechst High Intensity Objects (%): 13% and 20%
  Population Membrane Permeable-Phenotype (%): 0%
  Population Mitochondria Different-Phenotype (%): 78% and 89%
  Population Mitotic Cells (%): 49% and 28%
  Population Normal (%): 86% and 80%
  Population Pyknosed Nuclei (%): 20% and 18%
  Population Tubulin-Different-Phenotype (%): 78% and 72%
  Total Cell Count: 362 and 330
[3]
  Population Apoptotic (%): 30% and 38%
  Population Fragmented Nuclei (%): 8% and 5%
  Population Healthy Nuclei (%): 80% and 82%
  Population Hoechst High Intensity Objects (%): 4% and 6%
  Population Membrane Permeable-Phenotype (%): 1% and 0%
  Population Mitochondria Different-Phenotype (%): 28% and 53%
  Population Mitotic Cells (%): 69% and 61%
  Population Normal (%): 95% and 93%
  Population Pyknosed Nuclei (%): 10% and 12%
  Population Tubulin-Different-Phenotype (%): 23% and 22%
  Total Cell Count: 601 and 387
[4]
  Population Apoptotic (%): 45% and 60%
  Population Fragmented Nuclei (%): 10% and 12%
  Population Healthy Nuclei (%): 71% and 68%
  Population Hoechst High Intensity Objects (%): 7% and 21%
  Population Membrane Permeable-Phenotype (%): 0%
  Population Mitochondria Different-Phenotype (%): 74% and 80%
  Population Mitotic Cells (%): 54% and 40%
  Population Normal (%): 92% and 78%
  Population Pyknosed Nuclei (%): 17% and 19%
  Population Tubulin-Different-Phenotype (%): 69% and 58%
  Total Cell Count: 454 and 400
[5]
  Population Apoptotic (%): 31% and 40%
  Population Fragmented Nuclei (%): 12% and 10%
  Population Healthy Nuclei (%): 78% and 82%
  Population Hoechst High Intensity Objects (%): 4% and 3%
  Population Membrane Permeable-Phenotype (%): 1%
  Population Mitochondria Different-Phenotype (%): 22% and 29%
  Population Mitotic Cells (%): 68% and 60%
  Population Normal (%): 95% and 96%
  Population Pyknosed Nuclei (%): 9% and 6%
  Population Tubulin-Different-Phenotype (%): 16%
  Total Cell Count: 928 and 603
[6]
  Population Apoptotic (%): 47% and 60%
  Population Fragmented Nuclei (%): 12%
  Population Healthy Nuclei (%): 73% and 70%
  Population Hoechst High Intensity Objects (%): 16% and 21%
  Population Membrane Permeable-Phenotype (%): 0%
  Population Mitochondria Different-Phenotype (%): 74% and 76%
  Population Mitotic Cells (%): 52% and 39%
  Population Normal (%): 83% and 78%
  Population Pyknosed Nuclei (%): 13% and 17%
  Population Tubulin-Different-Phenotype (%): 55% and 52%
  Total Cell Count: 538 and 417
